Activity data for eleven compounds are collected here from ChEMBL document CHEMBL1154432, “Synthesis and pharmacological investigation of novel 4-(2-methylphenyl)-1-substituted-4H-[1,2,4]triazolo[4,3-a]quinazolin-5-ones as new class of H(1)-antihistaminic agents” (2008).

In assay [1] the test system is Mus musculus. The experiment in a line: Sedative-hypnotic activity in Swiss Albino mouse assessed as CNS depression at 5 mg/kg, po after 2 hrs. The format is functional. The method in brief:
(§1)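 The basal motor activity score was recorded first. Compound was then given orally in 1% CMC, and scores were taken at 1, 2 and 3 h post-dose. % reduction in motor activity = [(A−B)/A]×100, with A the basal score and B the post-treatment score. Significance was tested by Student's t-test.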

For assay [2], the system named is Mus musculus. In words: Sedative-hypnotic activity in Swiss Albino mouse assessed as CNS depression at 5 mg/kg, po after 1 hr. The assay is classed as functional. The method in brief:
as §1

For assay [3], the system named is Mus musculus. In words: Sedative-hypnotic activity in Swiss Albino mouse assessed as CNS depression at 5 mg/kg, po after 3 hrs. The assay is classed as functional. The method in brief:
as §1

The subject of assay [4] is Cavia porcellus. The experiment in a line: Antihistaminic activity against Dunkin-Hartley guinea pig assessed as protection against histamine-induced bronchospasm at 10 mg/kg, po. The assay is classed as functional. An outline of the steps:
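Male Dunkin Hartley guinea pigs (250–300 g), fasted 12 h, six per group. Dosed orally in 1% CMC, then challenged with histamine aerosol (0.2% aqueous histamine acid chloride) sprayed from a pocket nebulizer into a closed cage. Preconvulsion onset time was recorded, and animals stable beyond 6 min counted as protected. Mean preconvulsion time vs control expressed as % protection.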

Assay [5] relates to Cavia porcellus. The experiment in a line: Antihistaminic activity against Dunkin-Hartley guinea pig assessed as protection against histamine-induced bronchospasm at 10 mg/kg, po.

Consider `Cc1ccccc1-n1c(=O)c2ccccc2n2c(CN3CCNCC3)nnc12`, for which the Activity in the assay with Mus musculus [1] was 13%; in the assay with Mus musculus [2] it was 12%; in the assay on Mus musculus [3], 9%; in the assay on Cavia porcellus [4], 70.7%.

Regarding `Cc1ccccc1-n1c(=O)c2ccccc2n2c(C)nnc12`, the Activity in the assay on Mus musculus [1] is 14%; in the assay on Mus musculus [2], 11%; in the assay on Mus musculus [3], 8%; in the assay with Cavia porcellus [4] it was 72.45%.

Consider `CCCc1nnc2n(-c3ccccc3C)c(=O)c3ccccc3n12`, for which the Activity turned out to be 17% with Mus musculus [1], 13% in the assay on Mus musculus [2], 8% with Mus musculus [3] and 69.47% in the assay with Cavia porcellus [4].

As to `Cc1ccccc1-n1c(=O)c2ccccc2n2c(CN3CCN(C)CC3)nnc12`, the Activity in the assay on Mus musculus [1] is reported as 18%; in the assay with Mus musculus [2], 12%; with Mus musculus [3], 10%; with Cavia porcellus [4], 72.05%.

As to `Cc1ccccc1-n1c(=O)c2ccccc2n2c(CN3CCCCC3)nnc12`, the Activity with Mus musculus [1] was 16%; in the assay on Mus musculus [2] it was 13%; in the assay with Mus musculus [3] it was 9%; in the assay on Cavia porcellus [4] it was 69.47%.

Turning to `Cc1ccccc1-n1c(=O)c2ccccc2n2c(N3CCCC3)nnc12`, the Activity stood at 14% with Mus musculus [1], 10% with Mus musculus [2], 7% in the assay on Mus musculus [3] and 68.81% in the assay with Cavia porcellus [4].

Regarding `Cc1ccccc1-n1c(=O)c2ccccc2n2c(CCl)nnc12`, the Activity with Mus musculus [1] was found to be 13%; in the assay on Mus musculus [2], 8%; in the assay with Mus musculus [3], 4%; with Cavia porcellus [4], 68.56%.

With `CCc1nnc2n(-c3ccccc3C)c(=O)c3ccccc3n12`, the Activity with Mus musculus [1] was 14%; with Mus musculus [2], 13%; in the assay on Mus musculus [3] it was 9%; in the assay with Cavia porcellus [4], 70.78%.

On to `CN(C)CCC(c1ccc(Cl)cc1)c1ccccn1.O=C(O)/C=C\C(=O)O` (centres undefined) [CHLORPHENIRAMINE MALEATE], for which the Activity in the assay with Cavia porcellus [5] is 71%; with Mus musculus [1], 32%; with Mus musculus [2], 37%; in the assay with Mus musculus [3], 22%.

For the compound `Cc1ccccc1-n1c(=O)c2ccccc2n2c(N3CCOCC3)nnc12`, the Activity is 15% in the assay on Mus musculus [1], 10% with Mus musculus [2], 10% with Mus musculus [3] and 70.33% in the assay with Cavia porcellus [4].

For the compound `Cc1ccccc1-n1c(=O)c2ccccc2n2cnnc12`, the Activity is recorded as 11% in the assay with Mus musculus [1], 9% with Mus musculus [2], 5% in the assay on Mus musculus [3] and 69.87% in the assay with Cavia porcellus [4].
